From ChEMBL document CHEMBL3272325, “Structure-activity relationships of dimeric Catharanthus alkaloids. 1. Deacetylvinblastine amide (vindesine) sulfate” (J Med Chem, 1978)

Assays:
B16 [1] = experiment: Antitumor activity against mouse B16 cells allografted in B6D2F1 mouse assessed as mean survival time at 3 mg/kg/day, ip administered on day 1, 5 and 9 (reference value: 20.0 days); format: functional; settings: route intraperitoneal
Procedure, shortened: (§1)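 Male B6D2F1 mice implanted ip on day 0 with 0.25 mL of a 20% (w/v) B16 melanoma brei. Alkaloid sulfate salts given ip on days 1, 5, 9 or on days 5, 9, 13, groups of 10, against 30 untreated controls. Read-outs: median survival time with range of individual deaths, and percent increase in life span, with survivors counted on day 56.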

[2] = test system: Friend murine leukemia virus; experiment: Antimicrobial activity against Friend leukemia virus infected in mouse assessed as inhibition of spleen enlargement at 0.2 mg/kg/day, iv for 10 days relative to untreated control; format: functional; settings: 240 h
Procedure, shortened: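 DBA/2 mice bearing Friend leukemia virus were dosed iv for 10 days. Spleen enlargement was compared with untreated controls.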

B16 [3] = experiment: Antitumor activity against mouse B16 cells allografted in C57Bl/6 mouse assessed as mean survival time at 0.9 mg/kg/day, ip administered on day 5, 9 and 13 (reference value: 21.5 days); settings: route intraperitoneal
B16 [4] = experiment: Antitumor activity against mouse B16 cells allografted in B6D2F1 mouse assessed as mean survival time at 0.389 mg/kg/day, ip administered on day 5, 9 and 13 (reference value: 20.0 days); format: functional; settings: route intraperitoneal; procedure, shortened: as §1
P388 [5] = experiment: Antitumor activity against mouse P388 cells allografted in mouse assessed as increase in life span at 2.7 mg/kg/day, ip after 1 day; format: functional; settings: 24 h, route intraperitoneal
Procedure, shortened: (§2)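 P388 ascites implanted ip in mice, 10 animals per group. Sulfate salts given ip either daily on days 1-9 or as a single dose on day 1. Median life span was calculated using all deaths and survivors. Percent increase in life span was taken over untreated controls. The highest nontoxic dose was noted.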

P388 [6] = experiment: Antitumor activity against mouse P388 cells allografted in mouse assessed as increase in life span at 13.5 mg/kg/day, ip after 1 day; format: functional; settings: 24 h, route intraperitoneal
[7] = Antitumor activity against mouse Gardner lymphosarcoma cell allografted in mouse at 0.2 to 0.3 mg/kg/day, ip; format: functional; settings: route intraperitoneal
Procedure, shortened: (§3)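 Ridgeway osteogenic sarcoma and Gardner lymphosarcoma in mice, with sulfate salts given ip daily on days 1-9. Tumor growth inhibition versus controls scored in bands: +++ = 75-100%, ++ = 50-75%, ± = under 25%.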

[8] = Antitumor activity against mouse P1534(J) cells allografted in mouse assessed as tumor growth inhibition at 0.2 mg/kg/day, ip administered from day 1 to day 9 relative to unreated control; format: functional; settings: P1534J, route intraperitoneal, read-out: TGI
Procedure, shortened: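 P1534(J) leukemia implanted subcutaneously in mice. Sulfate salts given ip daily on days 1-9. Read-out was percent inhibition of tumor growth relative to untreated controls. The highest nontoxic dose was recorded.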

B16 [9] = experiment: Antitumor activity against mouse B16 cells allografted in B6D2F1 mouse assessed as mean survival time at 1.08 mg/kg/day, ip administered on day 1, 5 and 9 (reference value: 20.0 days); format: functional; settings: route intraperitoneal; procedure, shortened: as §1
B16 [10] = experiment: Antitumor activity against mouse B16 cells allografted in B6D2F1 mouse assessed as mean survival time at 3 mg/kg/day, ip administered on day 5, 9 and 13 (reference value: 20.0 days); format: functional; settings: route intraperitoneal; procedure, shortened: as §1
B16 [11] = experiment: Antitumor activity against mouse B16 cells allografted in B6D2F1 mouse assessed as increase in life span at 0.389 mg/kg/day, ip administered on day 1, 5 and 9 measured for 56 days relative to untreated control; format: functional; settings: route intraperitoneal; procedure, shortened: as §1
[12] = Toxicity in ip dosed mouse allografted with mouse p388 cells after 1 day; format: organism-based; settings: in vivo, read-out: MNTD; procedure, shortened: as §2
B16 [13] = experiment: Antitumor activity against mouse B16 cells allografted in B6D2F1 mouse assessed as mean survival time at 1.08 mg/kg/day, ip administered on day 5, 9 and 13 (reference value: 20.0 days); format: functional; settings: route intraperitoneal; procedure, shortened: as §1
B16 [14] = experiment: Antitumor activity against mouse B16 cells allografted in B6D2F1 mouse assessed as mean survival time at 0.648 mg/kg/day, ip administered on day 1, 5 and 9 (reference value: 20.0 days); format: functional; settings: route intraperitoneal; procedure, shortened: as §1
B16 [15] = experiment: Antitumor activity against mouse B16 cells allografted in C57Bl/6 mouse assessed as increase in life span at 0.9 mg/kg/day, ip administered on day 5, 9 and 13 measured for 61 days relative to control; format: functional; settings: route intraperitoneal
Procedure, shortened: (§4)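 C57BL/6 mice implanted ip with 0.5 mL of B16 melanoma brei. Alkaloid sulfate salts given ip on days 1, 5, 9 or on days 5, 9, 13. Percent increase in life span measured against controls; experiment ended at 61 days.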

B16 [16] = experiment: Antitumor activity against mouse B16 cells allografted in C57Bl/6 mouse assessed as increase in life span at 0.9 mg/kg/day, ip administered on day 1, 5 and 9 measured for 61 days relative to control; format: functional; settings: route intraperitoneal; procedure, shortened: as §4
Rhesus monkey = experiment: Neurotoxicity in iv dosed monkey assessed as peripheral neuropathy; settings: in vivo
P388 [17] = experiment: Antitumor activity against mouse P388 cells allografted in mouse assessed as increase in life span at 1.8 mg/kg/day, ip after 1 day; format: functional; settings: 24 h, route intraperitoneal; procedure, shortened: as §2
[18] = Antitumor activity against mouse Ridgeway osteogenic sarcoma cells allografted in mouse at 0.2 to 0.3 mg/kg/day, ip; format: functional; settings: route intraperitoneal; procedure, shortened: as §3
B16 [19] = experiment: Antitumor activity against mouse B16 cells allografted in B6D2F1 mouse assessed as increase in life span at 3 mg/kg/day, ip administered on day 1, 5 and 9 measured for 56 days relative to untreated control; format: functional; settings: route intraperitoneal; procedure, shortened: as §1
[20] = Acute toxicity in rat; format: organism-based; settings: in vivo
B16 [21] = experiment: Antitumor activity against mouse B16 cells allografted in B6D2F1 mouse assessed as mean survival time at 0.389 mg/kg/day, ip administered on day 1, 5 and 9 (reference value: 20.0 days); format: functional; settings: route intraperitoneal; procedure, shortened: as §1
B16 [22] = experiment: Antitumor activity against mouse B16 cells allografted in B6D2F1 mouse assessed as mean survival time at 1.8 mg/kg/day, ip administered on day 5, 9 and 13 (reference value: 20.0 days); format: functional; settings: route intraperitoneal; procedure, shortened: as §1
B16 [23] = experiment: Antitumor activity against mouse B16 cells allografted in B6D2F1 mouse assessed as mean survival time at 1.8 mg/kg/day, ip administered on day 1, 5 and 9 (reference value: 20.0 days); format: functional; settings: route intraperitoneal; procedure, shortened: as §1
Homo sapiens = experiment: Neurotoxicity in human assessed as neutropenia at 3 to 4 mg/m'2, iv once weekly dosed through push technique; format: toxicity, organism-based; settings: in vivo
P388 [24] = experiment: Antitumor activity against mouse P388 cells allografted in mouse assessed as increase in life span at 0.10 mg/kg/day, ip administered from day 1 to day 9 relative to untreated control; format: functional; settings: route intraperitoneal; procedure, shortened: as §2
P388 [25] = experiment: Antitumor activity against mouse P388 cells allografted in mouse assessed as increase in life span at 6 mg/kg/day, ip after 1 day; format: functional; settings: 24 h, route intraperitoneal; procedure, shortened: as §2
P388 [26] = experiment: Antitumor activity against mouse P388 cells allografted in mouse assessed as increase in life span at 4 mg/kg/day, ip after 1 day; format: functional; settings: 24 h, route intraperitoneal; procedure, shortened: as §2
P388 [27] = experiment: Antitumor activity against mouse P388 cells allografted in mouse assessed as increase in life span at 0.9 mg/kg/day, ip administered from day 1 to day 9 relative to untreated control; format: functional; settings: route intraperitoneal; procedure, shortened: as §2
[28] = Toxicity in ip dosed mouse allografted with mouse p388 cells administered from day 1 to day 9; format: organism-based; settings: in vivo, read-out: MNTD; procedure, shortened: as §2

CC[C@]1(O)C[C@@H]2CN(CCc3c([nH]c4ccccc34)[C@@](C(=O)OC)(c3cc4c(cc3OC)N(C)[C@H]3[C@@](O)(C(N)=O)[C@H](O)[C@]5(CC)C=CCN6CC[C@]43[C@@H]65)C2)C1.O=S(=O)(O)O [VINDESINE SULFATE]
MST (B16 [1]): 47.5 days
inhibition in vivo at 0.2 mg/kg/day [2]: 80%
MST (B16 [3]): 38.3 days
MST (B16 [4]): 25 days
ILS at 2.7 mg/kg/day (P388 [5]): 95%
ILS at 13.5 mg/kg/day (P388 [6]): 231%
TGI [7]: 75%
inhibition in vivo at 0.2 mg/kg/day [8]: 74%
MST (B16 [9]): 42 days
MST (B16 [10]): 29.5 days
ILS at 0.389 mg/kg/day (B16 [11]): 85%
MTD at 24 h [12]: 13.5 mg/kg/day
MST (B16 [13]): 31.5 days
MST (B16 [14]): 35 days
ILS at 0.9 mg/kg/day (B16 [15]): 78%
ILS at 0.9 mg/kg/day (B16 [16]): 60%
Activity (Rhesus monkey): Non-toxic
ILS at 1.8 mg/kg/day (P388 [17]): 54%
TGI [18]: 75%
ILS at 3 mg/kg/day (B16 [19]): 138%
LD50 [20]: 2 mg/kg
MST (B16 [21]): 37 days
MST (B16 [22]): 39 days
MST (B16 [23]): 48.5 days
Activity (Homo sapiens): Toxic
ILS at 0.1 mg/kg/day (P388 [24]): 109%
ILS at 6 mg/kg/day (P388 [25]): 109%
ILS at 4 mg/kg/day (P388 [26]): 77%
ILS at 0.9 mg/kg/day (P388 [27]): 177%
MTD [28]: 0.9 mg/kg/day
